ChEMBL document CHEMBL1687821, “In vivo and in vitro efficacy of chloroquine against Plasmodium malariae and P. ovale in Papua, Indonesia” (Antimicrob Agents Chemother, 2011)

Assays:
Plasmodium ovale [1] = assay: Antimalarial activity against Plasmodium ovale ring stage infected in red blood cells in presence of AB+ human serum by drug susceptibility assay; type: functional
In short: (§1)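 Field isolates from venous blood, leukocytes removed on CF11 column. Modified WHO schizont-maturation microtest at 2% hematocrit in McCoy's 5A with 20% AB+ serum, 11 twofold dilutions (chloroquine top 5,910 nM). Candle jar, 37.5°C, 15–56 h, stopped at >40% schizonts in the drug-free control. Schizonts (≥5 chromatin dots) per 200 asexual parasites, normalized to control. IC50 from inhibitory sigmoid Emax fit. Isolates grouped by predominant stage at start.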

Plasmodium malariae [2] = assay: Antimalarial activity against Plasmodium malariae ring stage infected in red blood cells in presence of AB+ human serum by drug susceptibility assay; type: functional, organism-based; in short: as §1
Plasmodium malariae [3] = assay: Antimalarial activity against Plasmodium malariae trophozoite stage infected in red blood cells in presence of AB+ human serum by drug susceptibility assay; type: functional, organism-based; in short: as §1
Plasmodium ovale [4] = assay: Antimalarial activity against Plasmodium ovale trophozoite stage infected in red blood cells in presence of AB+ human serum by drug susceptibility assay; type: functional; in short: as §1
Plasmodium ovale [5] = assay: Antimalarial activity against Plasmodium ovale in patients assessed as parasite reduction ratio at 25 mg/kg, po after 48 hrs; type: functional
In short: (§2)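 Oral chloroquine tablets (150 mg base each) at 25 mg/kg over 3 days, all doses supervised; dose repeated once if vomited within 60 min. Parasitemia counted on Giemsa-stained thick films as parasites per 200 WBCs by an expert microscopist. Reduction ratio taken at 48 h.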

Plasmodium malariae [6] = assay: Antimalarial activity against Plasmodium malariae in patients assessed as parasite reduction ratio at 25 mg/kg, po after 48 hrs; type: functional; in short: as §2

CCN(CC)Cc1cc(Nc2ccnc3cc(Cl)ccc23)ccc1O
IC50 (Plasmodium ovale [1]): 4.3 nM
IC50 (Plasmodium malariae [2]): 21.7 nM
IC50 (Plasmodium malariae [3]): 19.1 nM

C[C@H]1[C@H](OC(=O)CCC(=O)O)O[C@@H]2O[C@@]3(C)CC[C@H]4[C@H](C)CC[C@@H]1[C@@]24OO3 [ARTESUNATE]
IC50 (Plasmodium ovale [1]): 1.16 nM
IC50 (Plasmodium ovale [4]): 1.28 nM
IC50 (Plasmodium malariae [2]): 1.77 nM
IC50 (Plasmodium malariae [3]): 2.84 nM

CCN(CC)CCCC(C)Nc1ccnc2cc(Cl)ccc12 (stereo not drawn) [CHLOROQUINE]
IC50 (Plasmodium ovale [1]): 7.8 nM
Ratio (Plasmodium ovale [5]): 150
IC50 (Plasmodium ovale [4]): 23.2 nM
IC50 (Plasmodium malariae [2]): 14 nM
Ratio (Plasmodium malariae [6]): 86
IC50 (Plasmodium malariae [3]): 128 nM

OC(c1cc(C(F)(F)F)nc2c(C(F)(F)F)cccc12)C1CCCCN1 (stereo not drawn) [MEFLOQUINE]
IC50 (Plasmodium ovale [1]): 23.8 nM
IC50 (Plasmodium malariae [2]): 36.8 nM
IC50 (Plasmodium malariae [3]): 46.9 nM

Clc1ccc2c(N3CCN(CCCN4CCN(c5ccnc6cc(Cl)ccc56)CC4)CC3)ccnc2c1 [PIPERAQUINE]
IC50 (Plasmodium ovale [1]): 10.2 nM
IC50 (Plasmodium ovale [4]): 7.57 nM
IC50 (Plasmodium malariae [2]): 29 nM
IC50 (Plasmodium malariae [3]): 38.4 nM

COc1ccc2nc3cc(Cl)ccc3c(Nc3cc(CN4CCCC4)c(O)c(CN4CCCC4)c3)c2n1 [PYRONARIDINE]
IC50 (Plasmodium ovale [1]): 0.72 nM
IC50 (Plasmodium malariae [2]): 4.1 nM
IC50 (Plasmodium malariae [3]): 7.8 nM
